A short description of series [1]: Stability in Ile-de-France ewe serum assessed as intact compound level at 50 uM incubated for 1 hr by HPLC method. In kind it is ADME, cell-free, Ovis aries. The settings on record: sheep, BLD = below limit of detection. The procedure, abridged: (§1)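 Ile-de-France ewe serum, stored at −20 °C and preheated 30 min at 39 °C. Peptide at 50 μM final, with L-phenylalaninol internal calibrator, incubated at 39 °C. Proteins precipitated with MeCN and spun; supernatant run on RP-HPLC (2–52% MeCN/0.1% TFA over 5 min, UV 214 nm, plus MS). Intact peak given as % of t = 0 area; five independent experiments.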

Series [2] has as its target T1, KiSS-1 receptor (Homo sapiens, UniProt Q969F8). The experiment in a line: Agonist activity at human wild-type KISS1R expressed in HEK293 cells assessed as induction of intracellular Ca2+ mobilization after 30 mins by Fluo4 NW Ca2+ assay. In kind it is functional, cell-based. A digest of the protocol: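 HEK293 stably expressing HA-tagged wild-type human KISS1R, plated 40 000 cells/well 48 h prior. Loaded with Fluo4 NW dye 30 min at 37 °C plus 30 min at rt. Basal read 5× at 7 s intervals, compound added (final 1 pM–1 μM), Ca2+ followed 7 min. Mean basal subtracted, AUC plotted against concentration, sigmoid fit gives EC50. Nontransfected HEK293 served as control.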

Series [3] deals with Ovis aries. The experiment in a line: Increase in maximal amplitude of plasma LH level in anoestrus Ile-de-France ewe at 5 nmol, iv by radioimmunoassay (reference value: 0.6 +/- 0.5 ng/ml). In kind it is functional. The procedure, abridged:
(§2)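 Intact acyclic anoestrous Ile-de-France ewes (3–5 y, 55–70 kg), jugular catheter placed the day before. Single iv bolus of 1–15 nmol/ewe. Basal LH taken every 10 min for 30 min, then every 10 min for 2 h, every 20 min for 4 h, then hourly. Plasma LH by RIA (1051-CY-LH standard, sensitivity 0.1 ng/mL). Peak, duration and AUC derived; mean ± SEM, N = 4–6.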

Series [4] relates to Ovis aries. Kind of series: Increase in total plasma LH level in anoestrus Ile-de-France ewe at 5 nmol, iv by radioimmunoassay. In kind it is functional, organism-based. A digest of the protocol:
as §2

Series [5] has as its target Neuropeptide FF receptor 1 (Homo sapiens, UniProt Q9GZQ6). Kind of series: Agonist activity at human NPFF1R expressed in CHO cells assessed as effect on forskolin-induced cAMP accumulation after 15 mins by luminescence based assay. It is filed as functional, cell-based. The procedure, abridged: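 CHO cells stably expressing hNPFF1R (Gαi-coupled), transfected with GloSensor; seeded 30 000 cells/well 24 h before, PBS-washed twice, loaded with GloSensor cAMP reagent 2 h. Compound added, luminescence read 15 min, then 300 nM forskolin + 0.25 mM IBMX added and read a further 120 min. Signal AUC plotted against concentration, sigmoid fit for EC50.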

Series [6] concerns the target T1, KiSS-1 receptor. The experiment in a line: Potency index, ratio of EC50 for KP10 to EC50 for compound for agonist activity at human wild-type KISS1R expressed in HEK293 cells assessed as induction of intracellular Ca2+ mobilization after 30 mins by Fluo4 NW Ca2+ assay. It is filed as functional, cell-based. A digest of the protocol: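 Ratio of KP10 EC50 to analog EC50, both measured by Fluo4 NW Ca2+ mobilization in HEK293 cells stably expressing HA-tagged human KISS1R. AUC from 7 min of monitoring, concentrations 1 pM–1 μM, sigmoid fit.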

Series [7] can be described thus: Stability in Ile-de-France ewe serum assessed as intact compound level at 50 uM incubated for 6 hrs by HPLC method. It is filed as ADME, cell-free, Ovis aries. To be noted: female, sheep, read-out: Stability. A digest of the protocol: as §1
In series [8] the test system is Ovis aries. Kind of series: Increase in maximal amplitude of plasma LH level in anoestrus Ile-de-France ewe at 1 to 15 nmol, iv by radioimmunoassay. It is filed as functional, organism-based. The procedure, abridged: as §2
Series [9] relates to Ovis aries. Kind of series: Increase in time duration of increase of plasma LH level in anoestrus Ile-de-France ewe at 1 to 15 nmol, iv by radioimmunoassay. In kind it is functional, organism-based. The procedure, abridged: as §2
The species named for series [10] is Homo sapiens. Kind of series: Selectivity index, ratio of EC50 for human NPFF1R to EC50 for human wild-type KISS1R.
Series [11] concerns Ovis aries. The experiment in a line: Increase in maximal amplitude of plasma LH level in anoestrus Ile-de-France ewe at 5 nmol, iv by radioimmunoassay (reference value: 0.4 +/- 0.2 ng/ml). In kind it is functional. A digest of the protocol: as §2
For series [12], the system named is Ovis aries. Kind of series: Increase in total plasma LH level in anoestrus Ile-de-France ewe at 1 to 15 nmol, iv by radioimmunoassay. It is filed as functional, organism-based. A digest of the protocol:
as §2

The test system of series [13] is Ovis aries. Kind of series: Increase in duration of increase of plasma LH level in anoestrus Ile-de-France ewe at 5 nmol, iv by radioimmunoassay. In kind it is functional. The procedure, abridged:
as §2

Series [14] can be described thus: Drug metabolism in Ile-de-France ewe serum treated with 50 uM Ac-Tyr-Asn-Trp-Asn-Ser-Phe-azaGly-Leu-Arg-Tyr-NH2 assessed as retention time incubated for 6 hrs by LC-MS method. It is filed as ADME, cell-free, Ovis aries. To be noted: sheep.
Series [15] can be described thus: Drug metabolism in Ile-de-France ewe serum assessed as cleavage at C and N-termini of azaGly bond at 50 uM incubated for 6 hrs by LC-MS method. In kind it is ADME, cell-free, Ovis aries. The settings on record: sheep.

The source made the active and inactive calls. The rule behind the calls is not given here. *1 amine or outer side, *2 acyl side, *3 side chain or, on linkers, in order; H or OH if unused. Where a SMILES comes first, the peptide text is derived from it. Side-chain parts run from the residue outwards. [ ]: non-standard residue; d: D form. The star is where a group is joined. Glyψ(1,4-Tz)Leu = CC(C)C[C@@H](C(=O)[*:2])n1cc(CN[*:1])nn1; X1 = O=C(Cn1cc([C@H](Cc2ccccc2)N[*:1])nn1)[*:2]; γGlu = O=C(O)[C@H](CCC(=O)[*:2])N[*:1]; Palmitoyl = CCCCCCCCCCCCCCCC(=O)*; azaGly = NNC(=O)O

T1 sequence (Q969F8 whole entry): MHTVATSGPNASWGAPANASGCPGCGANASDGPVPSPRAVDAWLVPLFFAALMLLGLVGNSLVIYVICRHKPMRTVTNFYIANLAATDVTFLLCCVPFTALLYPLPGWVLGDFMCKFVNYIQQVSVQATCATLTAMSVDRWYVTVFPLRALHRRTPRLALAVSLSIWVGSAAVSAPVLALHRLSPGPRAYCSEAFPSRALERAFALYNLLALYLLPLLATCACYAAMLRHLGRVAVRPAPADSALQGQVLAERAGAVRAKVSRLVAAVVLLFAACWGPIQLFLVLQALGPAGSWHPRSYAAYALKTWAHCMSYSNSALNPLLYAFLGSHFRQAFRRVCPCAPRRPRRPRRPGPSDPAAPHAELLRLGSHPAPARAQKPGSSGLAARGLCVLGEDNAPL
Neuropeptide FF receptor 1, sequence (Q9GZQ6 whole entry): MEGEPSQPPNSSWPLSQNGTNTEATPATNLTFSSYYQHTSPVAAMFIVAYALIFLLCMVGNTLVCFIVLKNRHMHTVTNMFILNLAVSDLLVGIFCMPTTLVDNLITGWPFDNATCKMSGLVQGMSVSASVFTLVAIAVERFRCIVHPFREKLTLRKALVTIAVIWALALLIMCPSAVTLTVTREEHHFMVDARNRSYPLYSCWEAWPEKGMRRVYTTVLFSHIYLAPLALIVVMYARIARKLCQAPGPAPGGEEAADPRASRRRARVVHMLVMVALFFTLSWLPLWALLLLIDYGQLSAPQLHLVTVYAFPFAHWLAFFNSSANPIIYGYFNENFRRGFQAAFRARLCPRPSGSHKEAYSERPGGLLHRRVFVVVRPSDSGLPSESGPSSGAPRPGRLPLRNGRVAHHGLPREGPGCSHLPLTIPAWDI

For the compound H-YNWNSFGLRY-NH2, the Stability result in series [1] was “BLD”. Further, the EC50 in series [2] is 2.5 nM. In [3], the Activity was determined as 3.3 ng/mL.

For the compound `CC(=O)N[C@@H](Cc1ccc(O)cc1)C(=O)N[C@@H](CC(N)=O)C(=O)N[C@@H](Cc1c[nH]c2ccccc12)C(=O)N[C@@H](CC(N)=O)C(=O)N[C@@H](CO)C(=O)N[C@@H](Cc1ccccc1)C(=O)NCc1cn([C@@H](CC(C)C)C(=O)N[C@@H](CCCNC(=N)N)C(=O)N[C@@H](Cc2ccc(O)cc2)C(N)=O)nn1` (Ac-YNWNSF[Glyψ(1,4-Tz)Leu]RY-NH2), the result in series [4], in series [8], in series [9] and in series [12] was Active. Besides, the EC50 is above 5000 nM in series [5] and 0.07 nM in series [2]. For the same compound, the Ratio EC50 in series [6] was 30; in series [10], above 10000. Further, the remaining at 6 h, 50 µM in series [7] is 40.8%. For the same compound, the Activity in series [11] worked out at 5.4 ng/mL. The “fold change (FC)” value in [13] is recorded as above 2.

In the case of `CCCCCCCCCCCCCCCC(=O)NCCCC[C@H](NC(=O)[C@H](CC(N)=O)NC(=O)[C@H](Cc1ccc(O)cc1)NC(C)=O)C(=O)N[C@@H](CC(N)=O)C(=O)N[C@@H](CO)C(=O)N[C@@H](Cc1ccccc1)C(=O)NCC(=O)N[C@@H](CC(C)C)C(=O)N[C@@H](CCCNC(=N)N)C(=O)N[C@@H](Cc1ccc(O)cc1)C(N)=O` (Ac-YNK(Palmitoyl)NSFGLRY-NH2), the EC50 in series [2] is above 500 nM.

For Ac-YNWNSF-OH, the Retention_time in series [14] turned out to be 9.51 min.

Take `CC(=O)N[C@@H](Cc1ccc(O)cc1)C(=O)N[C@@H](CC(N)=O)C(=O)N[C@@H](Cc1c[nH]c2ccccc12)C(=O)N[C@@H](CC(N)=O)C(=O)N[C@@H](CO)C(=O)N[C@@H](Cc1ccccc1)c1cn(CC(=O)N[C@@H](CC(C)C)C(=O)N[C@@H](CCCNC(=N)N)C(=O)N[C@@H](Cc2ccc(O)cc2)C(N)=O)nn1` (Ac-YNWNS[X1]LRY-NH2): the EC50 in [2] amounted to 0.6 nM. The remaining at 6 h, 50 µM in series [7] is 61.4%.

In the case of Ac-YNWNK(Ac)FGLRY-NH2, the EC50 in series [2] worked out at 7.2 nM.

As to `CCCCCCCCCCCCCCCC(=O)NCCCC[C@H](NC(=O)[C@H](Cc1ccc(O)cc1)NC(C)=O)C(=O)N[C@@H](Cc1c[nH]c2ccccc12)C(=O)N[C@@H](CC(N)=O)C(=O)N[C@@H](CO)C(=O)N[C@@H](Cc1ccccc1)C(=O)NCC(=O)N[C@@H](CC(C)C)C(=O)N[C@@H](CCCNC(=N)N)C(=O)N[C@@H](Cc1ccc(O)cc1)C(N)=O` (Ac-YK(Palmitoyl)WNSFGLRY-NH2), in series [2], the EC50 amounted to 182 nM.

In the case of `CC(=O)N[C@@H](Cc1ccc(O)cc1)C(=O)N[C@@H](CC(N)=O)C(=O)N[C@@H](Cc1c[nH]c2ccccc12)C(=O)N[C@@H](CC(N)=O)C(=O)N[C@@H](CO)C(=O)N[C@@H](Cc1ccccc1)c1cn(Cc2cn([C@@H](CC(C)C)C(=O)N[C@@H](CCCNC(=N)N)C(=O)N[C@@H](Cc3ccc(O)cc3)C(N)=O)nn2)nn1`, the EC50 in series [2] was determined as 120 nM. In addition, in series [7], the remaining at 6 h, 50 µM was found to be 50.7%.

Turning to Ac-YNWK(Ac)SFGLRY-NH2, the EC50 in [2] turned out to be 13.9 nM.

With Ac-YNWNSFGLRY-NH2, the outcome in series [4] and in series [13] was Active. Further, the EC50 was above 5000 nM in [5] and 0.07 nM in series [2]. Besides, the remaining at 6 h, 50 µM in [7] stood at 2.6%. Besides, the Ratio EC50 in series [10] is above 10000. This compound had an Activity in [3] of 3.9 ng/mL.

Take `CCCCCCCCCCCCCCCC(=O)N[C@@H](CCC(=O)NCCCC[C@H](NC(=O)[C@H](CC(N)=O)NC(=O)[C@H](Cc1ccc(O)cc1)NC(C)=O)C(=O)N[C@@H](CC(N)=O)C(=O)N[C@@H](CO)C(=O)N[C@@H](Cc1ccccc1)C(=O)NCC(=O)N[C@@H](CC(C)C)C(=O)N[C@@H](CCCNC(=N)N)C(=O)N[C@@H](Cc1ccc(O)cc1)C(N)=O)C(=O)O` (Ac-YNK([γGlu-Palmitoyl])NSFGLRY-NH2): the EC50 in [2] worked out at 24.4 nM.

As to `CC(C)C[C@H](N)C(=O)N[C@@H](CCCNC(=N)N)C(=O)N[C@@H](Cc1ccc(O)cc1)C(N)=O` (H-Leu-Arg-Tyr-NH2), in series [14], the Retention_time worked out at 7.57 min.

With Ac-K(Ac)NWNSFGLRY-NH2, the EC50 in series [2] amounted to 0.9 nM.

On to Ac-YK(Ac)WNSFGLRY-NH2, for which, in [2], the EC50 was 0.1 nM.

With `CCCCCCCCCCCCCCCC(=O)N[C@@H](CCC(=O)NCCCC[C@H](NC(=O)[C@H](CC(N)=O)NC(=O)[C@H](Cc1ccc(O)cc1)NC(C)=O)C(=O)N[C@@H](CC(N)=O)C(=O)N[C@@H](CO)C(=O)N[C@@H](Cc1ccccc1)C(=O)NCc1cn([C@@H](CC(C)C)C(=O)N[C@@H](CCCNC(=N)N)C(=O)N[C@@H](Cc2ccc(O)cc2)C(N)=O)nn1)C(=O)O` (Ac-YNK([γGlu-Palmitoyl])NSF[Glyψ(1,4-Tz)Leu]RY-NH2), in [2], the EC50 came to 216 nM.

Turning to `CC(=O)N[C@@H](Cc1ccc(O)cc1)C(=O)N[C@@H](CC(N)=O)C(=O)N[C@@H](Cc1c[nH]c2ccccc12)C(=O)N[C@@H](CC(N)=O)C(=O)N[C@@H](CO)C(=O)N[C@@H](Cc1ccccc1)C(=O)NNC(=O)N[C@@H](CC(C)C)C(=O)N[C@@H](CCCNC(=N)N)C(=O)N[C@@H](Cc1ccc(O)cc1)C(N)=O` (Ac-YNWNSF[azaGly]LRY-NH2), the EC50 in series [2] is 0.006 nM. Further, in series [7], the remaining at 6 h, 50 µM turned out to be 8.4%. In [15], the Drug metabolism result was “metabolite_detected”.

Turning to `CCCCCCCCCCCCCCCC(=O)N[C@@H](CCC(=O)NCCCC[C@H](NC(=O)[C@H](Cc1ccc(O)cc1)NC(C)=O)C(=O)N[C@@H](Cc1c[nH]c2ccccc12)C(=O)N[C@@H](CC(N)=O)C(=O)N[C@@H](CO)C(=O)N[C@@H](Cc1ccccc1)C(=O)NCC(=O)N[C@@H](CC(C)C)C(=O)N[C@@H](CCCNC(=N)N)C(=O)N[C@@H](Cc1ccc(O)cc1)C(N)=O)C(=O)O` (Ac-YK([γGlu-Palmitoyl])WNSFGLRY-NH2), in series [2], the half-maximal effective concentration (EC50) is 2.9 nM.

As to Ac-YNK(Ac)NSFGLRY-NH2, in series [2], the EC50 is 0.08 nM.

The values are drawn from ChEMBL document CHEMBL3421632, “Rational design of triazololipopeptides analogs of kisspeptin inducing a long-lasting increase of gonadotropins” (J Med Chem, 2015).
